MC4R antag cAMP: human MC4R antagonism in cAMP assay; P32245; inhibition, % at 6.5 µM; MC4R-expressing cells, MTII-stimulated cAMP, LANCE TR-FRET; AID 540295; 360,000 compounds, 0.48% hits;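 active = inhibition above its plate's cutoff, the mean of tested wells on that plate plus 3 SD, cut at about 29% in these data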;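 also: 0% = Melanotan II alone and 100% = Melanotan II plus saturating MCL0020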
Target sequence (P32245 whole entry, looked up): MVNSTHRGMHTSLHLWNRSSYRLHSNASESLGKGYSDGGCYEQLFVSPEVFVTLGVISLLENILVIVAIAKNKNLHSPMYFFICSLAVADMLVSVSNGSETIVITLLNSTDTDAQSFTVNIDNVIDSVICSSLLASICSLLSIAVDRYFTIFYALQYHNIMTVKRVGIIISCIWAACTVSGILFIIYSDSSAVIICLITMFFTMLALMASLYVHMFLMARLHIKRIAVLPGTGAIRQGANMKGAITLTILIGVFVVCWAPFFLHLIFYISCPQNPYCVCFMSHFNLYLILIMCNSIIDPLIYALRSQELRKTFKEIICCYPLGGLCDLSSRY
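Material: U2OS-MC4R stable cell line | Reagent: Melanotan II challenge after compound preincubation | Doses: One concentration, 6.5 µM nominal | Incubation: 30-min compound preincubation, 1-h Melanotan II challenge, 1-h detection, room temperature | Signal: TR-FRET cAMP assay | Replicates: One well per compound, no replicates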
aDG glyco up: alpha-DG glycosylation activation; Pro5-aDG cells, alpha-DG glycosylation AlphaScreen (IIH6); 0% Pro5, 100% B10-LARGE cell signal; activation, % at 10 µM; 360,000 compounds, 0.22% hits;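 active = activation of at least 8% versus controls, or a plate z-score of at least 8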;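 also: Pro5 are CHO cells carrying HIG-tagged alpha-DG that lacks glycosylation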
NTR1 ag: NTR1 (human) agonism; 330,000 compounds, 0.17% hits; P30989; NTR1-U2OS beta-arrestin-GFP spot imaging, agonist mode; activation, % at 20 µM; AID 493036;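 active = activation at or above 40% of the spot to cytoplasm intensity ratio, with at least 20 cells analyzed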;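 also: 0% = DMSO without peptide and 100% = 100 nM NTR1 peptide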
Target sequence (P30989 whole entry, looked up): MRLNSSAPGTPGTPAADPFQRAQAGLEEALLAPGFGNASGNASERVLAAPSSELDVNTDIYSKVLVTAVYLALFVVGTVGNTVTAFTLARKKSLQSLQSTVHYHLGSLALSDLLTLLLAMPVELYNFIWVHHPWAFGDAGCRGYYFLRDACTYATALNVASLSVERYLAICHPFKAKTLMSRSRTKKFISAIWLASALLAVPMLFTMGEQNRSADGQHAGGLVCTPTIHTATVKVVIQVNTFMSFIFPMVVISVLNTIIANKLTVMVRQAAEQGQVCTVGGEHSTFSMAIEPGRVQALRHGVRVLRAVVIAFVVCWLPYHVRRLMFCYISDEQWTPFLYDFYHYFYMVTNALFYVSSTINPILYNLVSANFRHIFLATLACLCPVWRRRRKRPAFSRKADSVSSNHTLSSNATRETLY
TAG inh: reduces triacylglycerol accumulation in H9c2 cells. AID 651582. 230,000 compounds, 0.66% hits. inhibition, % at 12.5 µM. Nile Red lipid (TAG) fluorescence; cells loaded with 200 µM oleic acid;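 active = pattern-corrected inhibition of lipid staining of at least 50% with the nuclear-stain viability signal not falling by more than 50%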;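 also: 0% = DMSO wells and 100% = triacsin C control wells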
TbMetRS inhib: Trypanosoma brucei MetRS inhibition; inhibition, % at 11.9 µM; AID 624268; purified T. brucei MetRS, ATP depletion, Kinase-Glo luminescence; 360,000 compounds, 0.4% hits;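 active = inhibition above a per-plate cutoff of the control wells' mean inhibition plus 3 SD, cut at about 5.5% in these data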;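 also: 0% = DMSO wells median and 100% = median of wells with control inhibitor compound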
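Material: T. brucei methionyl-tRNA synthetase, purified; reagent: substrates ATP, L-methionine and bulk Escherichia coli tRNA; dosing: 11.9 µM single point; timing: 15 min plus 2 h at 25 °C; detection: luminescence of leftover ATP; evaluation: % inhibition; control set: DMSO-only wells as low control; replicates: singlicate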
MC4R ag barr: human MC4R agonism via beta-arrestin | P32245 | U2OS MC4R beta-arrestin complementation, luminescence; percent of melanotan II response, DMSO zero | activation, % at 8.9 µM | 360,000 compounds, 0.98% hits | AID 540308;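 active = activation above a per-plate cutoff, the mean activation of sample wells on that plate plus 3 SD, cut at about 8% in these data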
Active calls of the source: *; . = not tested or not shown. An excerpt weighted towards active compounds, which were near 2.4% of everything screened.

SMILES | MC4R antag cAMP | aDG glyco up | NTR1 ag | TAG inh | TbMetRS inhib | MC4R ag barr
Cc1cccc(Nc2nc(-c3ccc(O)cc3O)cs2)n1 | 11.6 | 0.2 | 11.2 | . | -0.6 | 9.4*
NC(=S)NN=Cc1nccc2c(C(F)(F)C(F)(F)C(F)(F)F)cccc12 | -2.1 | -0.4 | . | 73.6* | -0.1 | -1.0
CC(C)n1cnc2c(N(C)c3ccccc3)nc(N(CCN(C)C)Cc3ccccc3)nc21 | 2.4 | -0.2 | 13.8 | 51.6* | -0.3 | -1.3
CCN(CC)c1ccc2c(-c3ccc(S(=O)(=O)O)cc3S(=O)(=O)[O-])c3ccc(=[N+](CC)CC)cc-3oc2c1 | 50.3* | 0.0 | -3.4 | . | -3.2 | -3.8
CCN1C(=O)/C(=C\c2ccc(F)cc2)N=C1SCC(=O)NCc1ccco1 | 2.0 | 0.2 | 0.5 | . | -2.0 | 8.6*
Nc1nonc1-n1nnc(C(=O)N/N=C/c2ccccc2)c1CSc1ccc(Cl)cc1 | 1.3 | 0.4 | 4.7 | . | -0.2 | 9.1*
COc1ccc(N2C(=O)[C@@H]3[C@H](C2=O)[C@H]2C=CC=NN2[C@@H]3C(=O)Nc2ccc(Cl)cc2)cc1 | 29.3* | 0.1 | 0.8 | -1.5 | 0.1 | -2.4
COc1ccc(NC(=O)c2ccc(NC3CC(=O)N(c4ccc(C)cc4C)C3=O)cc2)cc1 (centres undefined) | 9.7 | -0.1 | 3.8 | 1.4 | 1.2 | 8.2*
COc1ccc(-c2sc3ccccc3c2C#CCO)cc1 | -3.5 | 0.5 | 5.0 | 4.2 | 0.2 | 0.6
Cc1cc(NC(=O)CSc2nc(C(C)C)nc3sc4c(c23)CCCC4)no1 | 13.6 | 0.1 | 0.5 | . | -0.3 | 8.5*
O=C(COc1ccc(Cl)cc1Cl)Nc1ccc(Cl)cn1 | 3.7 | 0.0 | 2.3 | . | -0.1 | 8.1
O=C(N1CCN(c2ccccn2)CC1)N1c2ccccc2Sc2ccccc21 | -20.6 | 0.0 | 6.3 | 57.6* | -0.2 | -2.9
Cc1ccc(C)c(NC(=O)CSc2ncnc3nc[nH]c23)c1 | 8.1 | 0.1 | -0.1 | . | -0.4 | -1.1
CC(=O)Nc1cc(-c2cccc(F)c2)cn2c(-c3ccccc3)cnc12 | 0.5 | -0.2 | . | -20.5 | -0.3 | 9.4*
Cc1noc(C)c1S(=O)(=O)N1CCCC(C(=O)c2cccc(OC(C)C)c2)C1 (centres undefined) | 16.2 | 0.5 | 1.5 | -13.8 | -0.8 | -2.0
O=C(C#Cc1cccc([N+](=O)[O-])c1)c1ccccc1 | 26.2 | -0.3 | 10.3 | . | -0.1 | -3.5
N#CC(C#N)=c1ccc2c(c1)N1C3=C(CCCC3)CC3CCCCC31N=2 (centres undefined) | -2.1 | -0.6 | 0.2 | 92.4* | -0.9 | -1.9
C=CCn1c(NCc2ccccc2O)nc2ccccc21 | -3.1 | 0.1 | 0.3 | -15.8 | 0.3 | 0.1
O=C(C[C@@H]1C[C@H]2c3cc(NC(=O)C4CCC4)ccc3O[C@H]2[C@@H](CO)O1)NCc1ccc(-c2ccccc2)cc1 | 2.9 | -0.2 | . | 4.0 | 0.0 | -1.1
Cc1cccc(C)c1NC(=O)C1(C)CSCC(=O)N1Cc1cccs1 (centres undefined) | . | -0.1 | . | . | -0.1 | .
COc1ccc(N=C(C)C2C(=O)c3ccccc3C2=O)cc1 | . | -0.1 | . | . | 0.1 | .
O=C(c1ccccc1)c1ccc(Cn2cc(-c3ccccc3)nn2)cc1 | 4.5 | 4.5* | 16.8 | -34.8 | 0.3 | 0.1
COc1cc(NC(=O)c2cc(-c3cccnc3)nc3ccc(Br)cc23)cc(OC)c1 | 3.1 | -0.2 | 5.9 | 29.3 | -0.7 | 8.2*
CCOc1ccc(C(=O)Nc2ccc(Cl)cn2)cc1Cl | -1.0 | 0.6 | 0.0 | . | -0.3 | 8.3*
CSc1ccc(Cl)c(C(=O)NCCOc2cc(C)ccc2C(C)C)c1 | -1.4 | 0.2 | 2.5 | . | -1.0 | 1.6
SMILES | MC4R antag cAMP | aDG glyco up | NTR1 ag | TAG inh | TbMetRS inhib | MC4R ag barr
Cc1ccc(C(=O)NNC(=O)Cc2nc3nc(C)cc(C)n3n2)cc1 | 2.5 | -0.2 | 2.8 | . | -0.7 | -0.4
CCC(NC(=O)c1ccccc1NC(=O)C(C)(C)C)C(=O)N1CC(C)OC(C)C1 (centres undefined) | 1.5 | -0.1 | 1.2 | -2.7 | -0.2 | -3.5
CCN1CCN(C(=O)CCCCCn2c(=O)[nH]c3cc(C(=O)OC)ccc3c2=O)CC1 | -3.1 | 0.0 | -1.4 | 12.0 | -1.5 | -1.8
CCOc1cc(Br)cc(/C=C2\SC(=Nc3ccccc3)NC2=O)c1O | 9.6 | 0.0 | 5.8 | 15.1 | -2.0 | 10.2*
CCc1nc2ccc(C(=O)NCCOc3ccc(OC)cc3)cn2c1N(C=O)Cc1ccc(OC)cc1 | 12.1 | 0.7 | . | 0.0 | -0.2 | -2.0
COc1ccc(CNC[C@@H](CCCCN(C)Cc2ccc(OC)cc2)N2C[C@H](c3ccccc3)N(CCc3ccc(Cl)c(Cl)c3)C(=O)C2=O)cc1 | 30.0* | -0.8 | 22.1 | 128.8 | -0.1 | 25.0*
O=C(NCC[C@@H]1CC[C@@H](NC(=O)c2cnccn2)[C@@H](CO)O1)c1ccc2c(c1)OCO2 | . | -0.1 | . | . | -0.4 | .
COc1ccc(OC)c2sc(N(CCCN(C)C)C(=O)c3ccc(S(=O)(=O)N4CCc5ccccc5C4)cc3)nc12 | . | . | 1.5 | . | . | .
Cc1ccc(/C=N/NC(=O)CCCOc2ccc(Cl)cc2Cl)cc1[N+](=O)[O-] | 5.6 | -0.1 | 8.2 | 6.4 | -0.6 | 9.0*
CC1(NC(=S)Nc2ccccc2)CCS(=O)(=O)C1 (centres undefined) | 1.3 | 0.0 | -0.5 | 17.3 | -0.5 | 9.1*
CN(C)CCCn1c2c3ccccc3ccc2c2oc(=O)c3ccccc3c21 | 3.0 | -0.3 | . | 77.8* | -0.2 | 0.2
O=S(=O)(NC1CC1)c1ccc(S(=O)(=O)N2CCCC3(CCCCC3)C2)cc1 | 10.3 | -0.4 | 2.5 | . | -0.1 | 9.8*
CC(C)(C)n1nnnc1C(c1cccnc1)N1CCN(c2cccc(C(F)(F)F)c2)CC1 (centres undefined) | 20.4 | 0.7 | 1.1 | -21.5 | 0.4 | -1.0
CN(C)CCNC(=O)c1ccc(Sc2ccc(Br)cc2)c([N+](=O)[O-])c1 | 3.3 | 3.6* | 2.4 | -6.8 | 0.0 | 4.8
O=C1NC[C@@H](CCCCN2C[C@H](Cc3ccc(O)cc3)N(CC3CCCCC3)C(=O)C2=O)N(CCC2CCCCC2)C1=O | . | -0.4 | . | . | -0.1 | .
N#C/C(=C(/O)COC(=O)COc1cccc(Br)c1)c1nc2ccccc2[nH]1 | 6.1 | -0.3 | 1.0 | -7.9 | -0.1 | 19.9*
CCCCN1/C(=C/c2ccc3ccccc3[n+]2CC)Sc2ccccc21 | -13.7 | 8.4* | -4.6 | . | 0.1 | -0.3
O=C(Cc1nnc(NC(=O)c2ccccc2)s1)N/N=C/c1cccc(O)c1 | 10.1 | 0.0 | -0.1 | . | -0.1 | 0.3
CCn1c(Cl)c(C=O)s/c1=N\S(=O)(=O)c1ccccc1 | 3.2 | -0.2 | -2.0 | 84.6* | -1.2 | 0.6
CC(C)C(NC(=O)OCc1ccccc1)C(=O)NC(Cc1c[nH]c2ccccc12)C(=O)O (centres undefined) | . | -0.1 | . | . | -0.1 | .

Source: PubChem BioAssay
